Measurements published in ChEMBL document CHEMBL1126206, “Potential anti-AIDS naphthalenesulfonic acid derivatives. Synthesis and inhibition of HIV-1 induced cytopathogenesis and HIV-1 and HIV-2 reverse transcriptase activities” (J Med Chem, 1992).

What was measured:
[1] = system: MT4; test: Evaluated for 50% antiviral effective concentration based on inhibition of HIV-1 (HTLV-IIIB) induced cytopathogenicity in MT-4 cells; format: functional, cell-based; settings: Homo sapiens
Outline: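 MT-4 cells were infected with HIV-1 HTLV-IIIB at MOI 0.02 and cultured with a range of compound concentrations for 4 days. Viable cells were counted by MTT.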

[2] = Evaluated for 50% cytotoxic concentration based on reduction of viability of mock-infected cells; format: cell-based; settings: human, MT4 cells (mock-infected)
Outline: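 Mock-infected MT-4 cells were cultured with a range of compound concentrations for 4 days, and viability was read by MTT.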

[3] = biological target: Human immunodeficiency virus type 1 reverse transcriptase (Human immunodeficiency virus 1, UniProt Q72547); test: Inhibition of purified HIV-1 reverse transcriptase
Outline: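 Recombinant dimeric RT expressed in E. coli (HIV-1 p66/p51, HIV-2 p68/p55), 0.08 μg per reaction; identical conditions for both enzymes. Buffer: 50 mM Tris-HCl pH 8.0, 150 mM KCl, 5 mM MgCl2, 0.5 mM EGTA, 5 mM DTT, 0.3 mM glutathione. Template-primer poly(rA)·oligo(dT)12-18 with 20 μM TTP plus [3H]TTP. Compound in DMSO or water. Incubated 1 h at 37 °C, stopped with EGTA. Incorporation read on DE-81 filters by scintillation.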

Row | Structure (SMILES) | IC50 [3] | EC50 [1] | CC50 [2]
1 | Nc1ccc2c(S(=O)(=O)O)cc(S(=O)(=O)O)c(N)c2c1O | – | > 7.7 µM | 7.7 µM
2 | CC(=O)Nc1cc(S(=O)(=O)O)cc2cc(S(=O)(=O)O)cc(OC(C)=O)c12 | > 1000 µM | > 500 µM | > 500 µM
3 | O=C(O)CCCC(=O)Nc1cc(S(=O)(=O)O)cc2cc(S(=O)(=O)O)cc(O)c12 | > 1000 µM | > 500 µM | > 500 µM
4 | COc1cc(S(=O)(=O)O)cc2cc(S(=O)(=O)[O-])cc([N+](C)(C)C)c12 | > 1000 µM | > 500 µM | > 500 µM
5 | COc1cc(S(=O)(=O)O)cc2cc(S(=O)(=O)O)cc(N(C)C)c12 | > 1000 µM | > 500 µM | > 500 µM
6 | Nc1cc(S(=O)(=O)O)cc2cc(S(=O)(=O)O)cc(S(=O)(=O)O)c12 | > 1000 µM | > 100 µM | > 100 µM
7 | CC(=O)Oc1cc(S(=O)(=O)O)cc2cc(S(=O)(=O)O)cc(OC(C)=O)c12 | > 1000 µM | > 461 µM | 461 µM
8 | CC(=O)Oc1cc(S(=O)(=O)O)cc2cc(S(=O)(=O)O)c(N=Nc3ccccc3)c(OC(C)=O)c12 | > 1000 µM | > 500 µM | > 500 µM
9 | CCCCCCCCCCCCCCCC(=O)Nc1cc(S(=O)(=O)O)cc2cc(S(=O)(=O)O)cc(O)c12 | – | 37 µM | 250 µM
10 | CCCCCCCCCCCCCCCC(=O)Oc1cc(S(=O)(=O)O)cc2cc(S(=O)(=O)O)cc(OC(=O)CCCCCCCCCCCCCCC)c12 | – | > 15 µM | 15 µM
11 | Nc1ccc2cc(S(=O)(=O)O)cc(S(=O)(=O)O)c2c1 | > 1000 µM | > 500 µM | > 500 µM
12 | Nc1cc(S(=O)(=O)O)cc2cc(S(=O)(=O)O)cc(O)c12 | > 1000 µM | > 529 µM | 529 µM
13 | O=S(=O)(O)c1cc(O)c2c(O)cc(S(=O)(=O)O)cc2c1 [CHROMOTROPATE] | – | > 1180 µM | 1180 µM
14 | Cc1ccc(C(=O)Nc2ccc(S(=O)(=O)O)c3cc(S(=O)(=O)O)cc(S(=O)(=O)O)c23)cc1NC(=O)c1cccc(NC(=O)Nc2cccc(C(=O)Nc3cc(C(=O)Nc4ccc(S(=O)(=O)O)c5cc(S(=O)(=O)O)cc(S(=O)(=O)O)c45)ccc3C)c2)c1 [SURAMIN] | – | 8.2 µM | 250 µM

Now from value to molecule, other results behind:

Row | IC50 [3] | Structure (SMILES) | EC50 [1] | CC50 [2]
15 | > 849 µM | O=S(=O)(O)c1cc(NS(=O)(=O)c2ccc(-c3ccc(S(=O)(=O)Nc4cc(S(=O)(=O)O)cc5cc(S(=O)(=O)O)cc(S(=O)(=O)O)c45)cc3)cc2)c2c(S(=O)(=O)O)cc(S(=O)(=O)O)cc2c1 | 36 µM | > 100 µM
16 | > 1000 µM | O=S(=O)(O)c1ccc(-c2ccc(S(=O)(=O)Nc3cc(S(=O)(=O)O)cc4cc(S(=O)(=O)O)cc(S(=O)(=O)O)c34)cc2)cc1 | > 100 µM | > 100 µM
17 | 55 µM | CCCCCCCCCCCCCCCC(=O)Nc1cc(S(=O)(=O)O)cc2cc(S(=O)(=O)O)cc(S(=O)(=O)O)c12 | > 42 µM | 42 µM
18 | > 1000 µM | CC(=O)Nc1cc(S(=O)(=O)O)cc2cc(S(=O)(=O)O)cc(S(=O)(=O)O)c12 | > 100 µM | > 100 µM
19 | 135 µM | O=C(O)CCCCCCCCC(=O)Nc1cc(S(=O)(=O)O)cc2cc(S(=O)(=O)O)cc(O)c12 | 134 µM | > 500 µM
20 | 136 µM | O=C(CCCCCCCCCCC(=O)Nc1cc(S(=O)(=O)O)cc2cc(S(=O)(=O)O)cc(S(=O)(=O)O)c12)Nc1cc(S(=O)(=O)O)cc2cc(S(=O)(=O)O)cc(S(=O)(=O)O)c12 | > 51 µM | > 100 µM
21 | 162 µM | Nc1c(S(=O)(=O)O)cc2cc(S(=O)(=O)O)cc(O)c2c1O | > 12 µM | 12 µM
22 | 427 µM | O=C(O)c1cc(NS(=O)(=O)c2ccc(-c3ccc(S(=O)(=O)Nc4cc(C(=O)O)c(O)c(S(=O)(=O)O)c4)cc3)cc2)cc(S(=O)(=O)O)c1O | 52.5 µM | 247 µM
23 | 464 µM | O=C(Nc1cc(S(=O)(=O)O)cc2cc(S(=O)(=O)O)cc(O)c12)c1ccccc1 | 358 µM | > 500 µM
24 | 243 µM | CC(=O)Nc1cc(S(=O)(=O)O)cc2cc(S(=O)(=O)O)cc(O)c12 | 53 µM | 402 µM
25 | 125 µM | O=S(=O)(O)c1cc(S(=O)(=O)O)c2cc(NS(=O)(=O)c3ccc(-c4ccc(S(=O)(=O)Nc5ccc6cc(S(=O)(=O)O)cc(S(=O)(=O)O)c6c5)cc4)cc3)ccc2c1 | 29.5 µM | > 500 µM
26 | 52 µM | O=C(CCCCCCCCC(=O)Nc1cc(S(=O)(=O)O)cc2cc(S(=O)(=O)O)cc(O)c12)Nc1cc(S(=O)(=O)O)cc2cc(S(=O)(=O)O)cc(O)c12 | 9.7 µM | 288 µM
27 | 50 µM | Nc1cc(S(=O)(=O)O)c2ccccc2c1N | > 189 µM | 189 µM
